RAD52 anneal inh = RAD52 (human) annealing inhibition; recombinant RAD52 DNA annealing, FRET fluorescence; 0.46% of 360,000 active; inhibition, % at 18.7 µM;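 active = every replicate showing at least 50% inhibition; inconclusive = mean inhibition at least 50% but not in every replicate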
Target sequence (P43351 whole entry, looked up): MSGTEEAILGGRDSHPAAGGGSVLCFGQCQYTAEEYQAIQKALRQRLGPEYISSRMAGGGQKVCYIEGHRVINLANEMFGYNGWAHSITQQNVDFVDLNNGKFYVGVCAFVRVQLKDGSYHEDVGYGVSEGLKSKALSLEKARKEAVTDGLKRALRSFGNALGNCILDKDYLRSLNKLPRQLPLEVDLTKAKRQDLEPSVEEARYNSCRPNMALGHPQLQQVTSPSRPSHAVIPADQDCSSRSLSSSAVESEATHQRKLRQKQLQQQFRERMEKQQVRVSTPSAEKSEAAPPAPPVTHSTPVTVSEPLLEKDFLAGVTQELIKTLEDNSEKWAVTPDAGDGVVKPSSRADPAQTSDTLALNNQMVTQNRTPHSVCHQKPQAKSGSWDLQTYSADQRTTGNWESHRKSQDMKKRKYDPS
S100A4 inh HTS = blocks human S100A4 binding to myosin IIA peptide; 0.14% of 360,000 active; P26447; S100A4/TAMRA-MyoIIA peptide fluorescence polarization; AID 652163; inhibition, % at 10.7 µM;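 active = mean inhibition of at least 70% across replicates, with every replicate also reaching that level; inconclusive = mean inhibition reaches 70% but some replicates fall short; inactive = mean inhibition below 70%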
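Test system: S100A4 monomer protein. Medium: HEPES buffer with Ca2+, pH 7.2. Reagent: fluorescent myosin IIA peptide, 5 nM. Compound dosing: single-point compound testing. Timing: 5 min between mix addition and reading. Benchmarks: DMSO neutral and TFP positive wells.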
AF4-AF9 inh = inhibitors of human MLL-AF4/AF9 interaction | P42568 | AlphaScreen, biotin-AF4 peptide binding to FLAG-AF9 | inhibition, % at 10 µM | 0.47% of 350,000 active;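 active = every replicate reaching a set inhibition limit, whatever the replicate mean, cut at about 25% in these data; inconclusive = mean inhibition reaches that limit but some replicates miss it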;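 also: 0% = plate neutral control median and 100% = total signal loss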
GSIS activator = GLuc luminescence reporter in INS-1E cells, primary screen for activators of glucose-dependent secretion of insulin; INS-1E GLuc reporter insulin secretion, 2-3 h; 0.61% of 370,000 active; activation, % at 16.6 µM; AID 743287;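 active = lowest replicate activation of at least 40%, so every replicate reaches that level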;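 also: 0% = median of neutral control wells and 100% = median of IBMX positive control wells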
ERAP1 inh = blocks human ERAP1 aminopeptidase activity | Q9NZ08 | recombinant ERAP1, Leu-AMC fluorescence, 60 min | inhibition, % at 10.7 µM | 0.15% of 340,000 active | AID 652197;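 active = mean replicate inhibition of at least 30%, or all replicates individually reaching that 30% level; inactive = mean below 30% and not every replicate reaching it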;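 also: 0% = neutral control wells and 100% = L-leucinethiol positive control wells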
* marks the source's active call; other numbers are inactive results; ? = inconclusive; . = no result shown; ! = repeats disagree. This is a sample that favours compounds with a hit; in the whole collection about 1.5% have one here.

SMILES	RAD52 anneal inh	S100A4 inh HTS	AF4-AF9 inh	GSIS activator	ERAP1 inh
COc1ccc(NC(=O)CN(C)C(=O)C2CC(=O)N(c3ccc4c(c3)OCCO4)C2)cc1 (stereo not given)	6	154*	16	-12	-1
Nn1c(C2CCCCC2)nc2ccccc2c1=O	-7	-3	3	50*	.
NC(=O)CC(NC(=O)Cc1cccc2ccccc12)c1ccc(N2CCC(N3CCCC3)CC2)c([N+](=O)[O-])c1 (stereo not given)	13	-31	.	-1	-3
COc1ccc2c3c(n(C)c2c1)[C@H](CO)N(C(=O)c1ccc(F)cc1)CC31CCN(CC2CC2)CC1	.	.	.	1	.
CC(=O)c1ccc(Nc2nc(C(N)Cc3ccc(Cl)cc3)cs2)cc1 (stereo not given)	-155	15	4	.	0
Cc1cc(C)c2c(C)nn(C3CCCCC3)c2n1	.	.	.	71*	.
Cc1noc(C)c1NC(=O)Nc1ccc2c(c1)CC(=O)N([C@H](C)CO)C[C@H](C)[C@@H](CN(C)C(=O)Nc1c(C)noc1C)O2	0	0	-4	10	1
O=c1cc(-c2ccccc2F)nc(-c2ccccc2F)o1	-3	-4	0	12	-1
CCCNC(=O)N1CC2(CCN(CC3CCCC3)CC2)c2c(n(C)c3cc(OC)ccc23)[C@@H]1CO	17	3	3	5	0
CCNC(=S)NCc1ccc2[nH]c(C)cc2c1	21	-1	27*	-15	12
CCCNC(=O)Nc1ccc2c(c1)C(=O)N(C)[C@H]1CC[C@H](CC(=O)OC)O[C@@H]1CO2	6	-11	-2	0	1
O=C1C=C(c2c(O)ccc3ccccc23)c2ccccc2C1=O	-5	-7	22	41*	4
COc1ccc2c3c([nH]c2c1)[C@@H](CO)N(Cc1cc(F)ccc1F)CC31CN(C)C1	11	39	3	13	0
COc1ccc(S(=O)(=O)N2CCCCN3[C@H](CO)[C@H](c4ccc(C5=CCCCC5)cc4)[C@H]3C2)cc1	60*	-5	1	.	3
COc1ccc(CN(C)C[C@H]2OCCCC[C@@H](C)Oc3ccc(NC(=O)Nc4ccc5c(c4)OCO5)cc3C(=O)N([C@@H](C)CO)C[C@@H]2C)cc1	29	4	28*	-43	-2
Cc1ccc(S(=O)(=O)Nc2ccc3c(c2)CC(=O)N([C@H](C)CO)C[C@H](C)[C@@H](CN(C)Cc2ccc(-c4ccccc4)cc2)O3)cc1	67*	-7	6	-9	-1
O=C(OCCC12CC3CC(CC(C3)C1)C2)c1ccc(NCc2cc(O)ccc2O)cc1	-16	-2	28*	49	2
CCOC(=O)c1ccc(N=c2scc(C)n2CC)cc1	-10	-1	26*	-9	9
O=C(OCC12CC3CC(CC(C3)C1)C2)c1ccc(NCc2cc(O)ccc2O)cc1	-11	-2	?	157*	2
N#Cc1cccc(-c2ccc(C3[C@H]4CNC[C@@H]3N4C(=O)Nc3cccc(F)c3)cc2)c1 (stereo not given in full)	38	0	-1	-11	0
COc1ccc2c3c(n(C)c2c1)[C@@H](CO)N(C(=O)CN1CCOCC1)CC31CCN(C(=O)CC2CC2)CC1	.	.	1	-20	.
Cc1ccc(O)c(Nc2c3ccccc3nc3ccccc23)c1	2	3	7	9	-18
O=C(Nc1cccc(S(=O)(=O)N2CCCC2)c1)c1cccc(S(=O)(=O)N2CCOCC2)c1	-18	16	26*	-3	2
CCc1nc(N)nc2c1C(=O)CC(C)(C)C2	-2	-3	-10	70*	12
COc1ccc2c3c([nH]c2c1)[C@H](CO)N(Cc1cc(F)ccc1F)CC31CCN(C)CC1	.	.	.	3	.
SMILES	RAD52 anneal inh	S100A4 inh HTS	AF4-AF9 inh	GSIS activator	ERAP1 inh
C[C@@H]1CCCCO[C@H](CN(C)Cc2ccc(C(=O)O)cc2)[C@@H](C)CN([C@H](C)CO)C(=O)c2cc(NC(=O)c3ccncc3)ccc2O1	48	4	-2	-2	3
COc1ccccc1-c1cnc2c(c1)C(=O)N([C@H](C)CO)C[C@H](C)[C@H](CN(C)Cc1ccncc1)O2	2	-10	-3	9	2
CCC(=O)N1CC(=O)N2[C@H](C1)[C@H](c1ccc(C3=CCCCC3)cc1)[C@@H]2CO	.	.	.	7	.
O=C(Nc1cccc(Cl)c1)Nc1nnc(CSCCOc2ccc(Cl)cc2)s1	.	.	.	54*	.
Nc1[nH]c(C(=O)c2ccccc2)c(-c2ccc(Cl)cc2Cl)c1C(=O)c1ccc(Cl)cc1	-12	1	-1	-28	.
C[C@H]1CN([C@@H](C)CO)C(=O)c2cc(N(C)C)ccc2O[C@H]1CN(C)Cc1ccc(-c2ccccc2)cc1	7	-3	33*	11	-2

Screens as filed in PubChem.
